Results: ChEMBL document CHEMBL3585276, “Topoisomerase I and II inhibitory activity, cytotoxicity, and structure-activity relationship study of dihydroxylated 2,6-diphenyl-4-aryl pyridines” (Bioorg Med Chem, 2015)

Tests used:
[1] = target: T1, DNA topoisomerase 1 (Homo sapiens) (UniProt P11387); experiment: Inhibition of recombinant human DNA topoisomerase-1 assessed as relaxation of supercoiled DNA pBR322 at 100 uM after 30 mins by agarose gel electrophoresis relative to control
T1 sequence (whole entry): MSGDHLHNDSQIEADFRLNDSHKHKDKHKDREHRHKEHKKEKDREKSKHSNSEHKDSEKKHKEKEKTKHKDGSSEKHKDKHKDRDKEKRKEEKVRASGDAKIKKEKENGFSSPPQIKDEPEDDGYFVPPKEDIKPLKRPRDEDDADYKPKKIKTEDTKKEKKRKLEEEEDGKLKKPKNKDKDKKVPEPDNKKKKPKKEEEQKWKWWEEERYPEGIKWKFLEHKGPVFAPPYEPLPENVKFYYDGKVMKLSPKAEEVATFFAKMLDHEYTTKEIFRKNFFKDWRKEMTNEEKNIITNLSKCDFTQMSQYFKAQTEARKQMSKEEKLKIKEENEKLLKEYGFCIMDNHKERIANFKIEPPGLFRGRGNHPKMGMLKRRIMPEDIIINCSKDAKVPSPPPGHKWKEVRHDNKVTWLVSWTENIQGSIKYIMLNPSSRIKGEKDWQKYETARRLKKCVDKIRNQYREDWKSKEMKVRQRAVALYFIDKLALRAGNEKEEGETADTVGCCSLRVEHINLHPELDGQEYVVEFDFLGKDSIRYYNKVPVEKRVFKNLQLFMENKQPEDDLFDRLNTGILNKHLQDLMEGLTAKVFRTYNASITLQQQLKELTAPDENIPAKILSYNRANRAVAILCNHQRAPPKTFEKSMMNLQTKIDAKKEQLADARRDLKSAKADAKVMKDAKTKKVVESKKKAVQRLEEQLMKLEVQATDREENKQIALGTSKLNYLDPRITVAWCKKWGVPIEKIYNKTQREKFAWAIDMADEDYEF
In short: (§1)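 Relaxation assay with 100 ng pBR322 plasmid DNA and 1 unit recombinant human topo I. Buffer was 10 mM Tris–HCl pH 7.9, 150 mM NaCl, 0.1% BSA, 1 mM spermidine and 5% glycerol, incubated 37 °C for 30 min with or without compound. Products were run on a 1% agarose gel in TAE at 15 V for 7 h and stained with ethidium bromide (0.5 µg/mL) for 30 min.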

[2] = target: T1, DNA topoisomerase 1 (Homo sapiens); experiment: Inhibition of recombinant human DNA topoisomerase-1 assessed as relaxation of supercoiled DNA pBR322 at 20 uM after 30 mins by agarose gel electrophoresis relative to control; in short: as §1
[3] = target: DNA topoisomerase 2-alpha (Homo sapiens) (UniProt P11388); experiment: Inhibition of recombinant human DNA topoisomerase-2alpha using supercoiled pBR322 plasmid DNA as substrate at 100 uM after 30 mins by agarose gel electrophoresis relative to control
In short: (§2)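 200 ng supercoiled pBR322 with 1 unit human topo II, incubated 30 min at 30 °C with or without compound in 10 mM Tris–HCl pH 7.9, 50 mM NaCl, 5 mM MgCl2, 1 mM EDTA, 1 mM ATP and 15 µg/mL BSA. Reaction was stopped with 7 mM EDTA and run on 1% agarose in TAE at 25 V. Gel was stained with ethidium bromide, visualized under UV, and supercoiled DNA quantitated densitometrically.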

HeLa = experiment: Cytotoxicity against human HeLa cells measured on day 4 by CCK8 assay; assay type: functional, cell-based; conditions: 96 h
In short: (§3)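 Cells seeded at […], grown overnight in medium with 10% FBS at 37 °C under 5% CO2. On day 2 they were serum-starved 4 h, then exposed to graded compound concentrations. On day 4 CCK-8 was added for a further 4 h and absorbance read at 450 nm. IC50 came from a four-parameter logistic fit, mean ± SD of three experiments in triplicate.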

DU-145 = experiment: Cytotoxicity against human DU145 cells measured on day 4 by CCK8 assay; assay type: functional, cell-based; conditions: DU-145, 96 h; in short: as §3
HCT-15 = experiment: Cytotoxicity against human HCT15 cells measured on day 4 by CCK8 assay; assay type: functional, cell-based; conditions: HCT-15, 96 h; in short: as §3
[4] = target: DNA topoisomerase 2-alpha (Homo sapiens) (UniProt P11388); experiment: Inhibition of recombinant human DNA topoisomerase-2alpha using supercoiled pBR322 plasmid DNA as substrate at 20 uM after 30 mins by agarose gel electrophoresis relative to control; in short: as §2
T47D = experiment: Cytotoxicity against human T47D cells measured on day 4 by CCK8 assay; assay type: functional, cell-based; conditions: 96 h; in short: as §3

Chain of DNA topoisomerase 2-alpha (Homo sapiens) (P11388 whole entry): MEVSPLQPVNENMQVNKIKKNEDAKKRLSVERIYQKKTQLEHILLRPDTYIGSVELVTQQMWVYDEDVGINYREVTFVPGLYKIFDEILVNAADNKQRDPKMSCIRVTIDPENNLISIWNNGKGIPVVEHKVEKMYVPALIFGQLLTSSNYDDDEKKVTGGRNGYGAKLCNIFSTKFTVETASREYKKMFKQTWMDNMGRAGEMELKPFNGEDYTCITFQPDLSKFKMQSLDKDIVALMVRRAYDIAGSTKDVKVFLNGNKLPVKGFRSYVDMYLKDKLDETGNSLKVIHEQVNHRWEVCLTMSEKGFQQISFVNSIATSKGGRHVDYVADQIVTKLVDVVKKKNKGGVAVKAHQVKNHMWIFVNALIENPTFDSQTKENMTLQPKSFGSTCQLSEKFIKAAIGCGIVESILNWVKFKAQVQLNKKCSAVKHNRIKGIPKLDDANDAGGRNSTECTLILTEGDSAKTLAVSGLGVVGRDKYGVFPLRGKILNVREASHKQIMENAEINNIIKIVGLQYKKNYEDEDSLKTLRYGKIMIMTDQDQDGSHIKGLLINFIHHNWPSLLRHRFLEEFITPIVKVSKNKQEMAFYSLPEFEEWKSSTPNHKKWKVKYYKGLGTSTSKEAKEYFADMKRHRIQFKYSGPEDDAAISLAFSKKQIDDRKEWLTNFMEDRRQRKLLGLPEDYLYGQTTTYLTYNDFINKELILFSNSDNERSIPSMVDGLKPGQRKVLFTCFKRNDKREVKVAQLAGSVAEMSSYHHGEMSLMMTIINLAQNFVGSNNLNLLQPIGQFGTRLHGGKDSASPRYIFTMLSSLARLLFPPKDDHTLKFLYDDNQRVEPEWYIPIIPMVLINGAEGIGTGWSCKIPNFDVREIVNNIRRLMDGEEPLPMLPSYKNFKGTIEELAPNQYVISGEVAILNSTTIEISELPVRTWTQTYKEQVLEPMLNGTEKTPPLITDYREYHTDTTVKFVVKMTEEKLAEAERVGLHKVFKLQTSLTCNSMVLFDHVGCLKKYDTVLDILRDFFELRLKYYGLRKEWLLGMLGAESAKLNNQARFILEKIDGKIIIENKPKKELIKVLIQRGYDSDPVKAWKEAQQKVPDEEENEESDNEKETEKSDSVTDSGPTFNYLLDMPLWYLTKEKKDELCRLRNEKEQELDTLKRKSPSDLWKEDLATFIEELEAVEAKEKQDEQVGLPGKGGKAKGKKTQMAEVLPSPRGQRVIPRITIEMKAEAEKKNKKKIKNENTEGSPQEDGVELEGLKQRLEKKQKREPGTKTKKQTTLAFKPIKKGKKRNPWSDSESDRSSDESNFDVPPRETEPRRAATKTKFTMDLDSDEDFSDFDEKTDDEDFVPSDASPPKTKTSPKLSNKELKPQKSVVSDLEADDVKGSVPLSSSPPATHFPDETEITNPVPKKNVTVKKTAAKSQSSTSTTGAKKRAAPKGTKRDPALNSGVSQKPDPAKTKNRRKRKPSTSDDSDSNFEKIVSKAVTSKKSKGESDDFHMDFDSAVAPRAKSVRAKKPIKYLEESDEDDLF

Row | Structure (SMILES) | inhibition [1] [%] | inhibition [2] [%] | inhibition [3] [%] | IC50 (HeLa) [µM] | IC50 (DU-145) [nM] | IC50 (HCT-15) [µM] | inhibition [4] [%] | IC50 (T47D) [µM]
1 | Oc1ccc(-c2cc(-c3cccs3)cc(-c3ccccc3O)n2)cc1 | 72.2 | 2 | 76.4 | > 50 | > 50000 | > 50 | 30.2 | > 50
2 | Oc1ccc(-c2cc(-c3cccs3)cc(-c3ccc(O)cc3)n2)cc1 | 86.3 | 0.9 | 74.6 | > 50 | 2190 | > 50 | 30.3 | 11.7
3 | Oc1ccc(-c2cc(-c3ccco3)cc(-c3ccccc3O)n2)cc1 | 83 | 0 | 84.8 | > 50 | > 50000 | > 50 | 13.6 | > 50
4 | Oc1ccc(-c2cc(-c3ccoc3)cc(-c3cccc(O)c3)n2)cc1 | 37.4 | 1.3 | 95 | 3.31 | 2700 | 0.93 | 19.7 | 2.61
5 | Oc1ccc(-c2cc(-c3ccco3)cc(-c3ccc(O)cc3)n2)cc1 | 100 | 0 | 92.3 | > 50 | > 50000 | 14 | 48.4 | 21.1
6 | Oc1cccc(-c2cc(-c3cccs3)cc(-c3cccc(O)c3)n2)c1 | 91.7 | 0 | 78.3 | 1.69 | 1630 | 3.48 | 22.3 | 0.77
7 | Oc1cccc(-c2cc(-c3ccco3)cc(-c3ccccc3O)n2)c1 | 90.1 | 0 | 81.2 | > 50 | 1790 | > 50 | 21.5 | 0.82
8 | Oc1ccccc1-c1cc(-c2cccs2)cc(-c2ccccc2O)n1 | 77.2 | 0.2 | 55.9 | > 50 | > 50000 | > 50 | 10.8 | > 50
9 | Oc1cccc(-c2cc(-c3ccccn3)cc(-c3ccccc3O)n2)c1 | 35.4 | 0.1 | 62.5 | 2.02 | 17000 | > 50 | 1.5 | 2.56
10 | Oc1ccccc1-c1cc(-c2ccco2)cc(-c2ccccc2O)n1 | 89.1 | 0.2 | 52.2 | > 50 | > 50000 | > 50 | 13.3 | > 50
